{"source": "ChEMBL document CHEMBL2176911", "about": "(J Med Chem, 2012)", "key": {"[1]": {"target": "Dual specificity protein kinase CLK1 (Mus musculus) (UniProt P22518)", "sequence (P22518 whole entry, looked up)": "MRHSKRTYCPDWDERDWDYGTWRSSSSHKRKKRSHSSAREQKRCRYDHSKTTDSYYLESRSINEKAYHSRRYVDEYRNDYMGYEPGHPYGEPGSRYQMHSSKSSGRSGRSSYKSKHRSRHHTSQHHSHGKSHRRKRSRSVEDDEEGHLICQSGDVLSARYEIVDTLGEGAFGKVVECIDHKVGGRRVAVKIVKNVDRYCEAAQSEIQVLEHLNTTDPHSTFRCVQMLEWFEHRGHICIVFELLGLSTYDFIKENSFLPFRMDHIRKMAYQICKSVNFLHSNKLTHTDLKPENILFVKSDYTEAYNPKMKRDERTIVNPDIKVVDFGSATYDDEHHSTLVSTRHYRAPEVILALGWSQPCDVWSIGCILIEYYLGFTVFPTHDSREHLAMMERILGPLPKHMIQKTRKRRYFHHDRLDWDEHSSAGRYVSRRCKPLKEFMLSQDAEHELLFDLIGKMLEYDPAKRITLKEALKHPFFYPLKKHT", "assay": "Inhibition of mouse recombinant GST-tagged CLK1 expressed in Escherichia coli using GRSRSRSRSRSR as substrate and [gamma33P]ATP at 10 uM after 30 mins by scintillation counting", "in_short": "(§1)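 Radiometric kinase assay with the RS peptide as substrate and 15 μM [γ-33P]ATP.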"}, "[2]": {"target": "T1, Dual specificity tyrosine-phosphorylation-regulated kinase 2 (Homo sapiens) (UniProt Q92630)", "T1 sequence (whole entry)": "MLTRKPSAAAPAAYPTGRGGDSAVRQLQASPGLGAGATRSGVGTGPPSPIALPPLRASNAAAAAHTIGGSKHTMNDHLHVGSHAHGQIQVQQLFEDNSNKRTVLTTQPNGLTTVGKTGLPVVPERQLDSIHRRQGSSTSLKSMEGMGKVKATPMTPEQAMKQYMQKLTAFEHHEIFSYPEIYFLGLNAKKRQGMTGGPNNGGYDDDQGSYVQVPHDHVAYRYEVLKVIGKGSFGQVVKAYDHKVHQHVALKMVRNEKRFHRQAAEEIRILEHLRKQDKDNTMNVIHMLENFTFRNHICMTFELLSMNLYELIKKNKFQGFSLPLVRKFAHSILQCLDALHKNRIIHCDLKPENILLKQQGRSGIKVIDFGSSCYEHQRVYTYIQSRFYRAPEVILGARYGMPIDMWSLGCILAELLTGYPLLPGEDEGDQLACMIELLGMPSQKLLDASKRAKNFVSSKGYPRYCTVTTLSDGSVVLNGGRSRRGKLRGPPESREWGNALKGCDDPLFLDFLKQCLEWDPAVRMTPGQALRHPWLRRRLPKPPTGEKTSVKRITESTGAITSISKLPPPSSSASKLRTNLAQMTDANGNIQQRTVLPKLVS", "assay": "Inhibition of human recombinant GST-tagged DYRK2 expressed in Escherichia coli using GRSRSRSRSRSR as substrate and [gamma33P]ATP at 10 uM after 30 mins by scintillation counting"}, "[3]": {"target": "Dual specificity protein kinase CLK3 (Mus musculus) (UniProt O35492)", "sequence (O35492 whole entry)": "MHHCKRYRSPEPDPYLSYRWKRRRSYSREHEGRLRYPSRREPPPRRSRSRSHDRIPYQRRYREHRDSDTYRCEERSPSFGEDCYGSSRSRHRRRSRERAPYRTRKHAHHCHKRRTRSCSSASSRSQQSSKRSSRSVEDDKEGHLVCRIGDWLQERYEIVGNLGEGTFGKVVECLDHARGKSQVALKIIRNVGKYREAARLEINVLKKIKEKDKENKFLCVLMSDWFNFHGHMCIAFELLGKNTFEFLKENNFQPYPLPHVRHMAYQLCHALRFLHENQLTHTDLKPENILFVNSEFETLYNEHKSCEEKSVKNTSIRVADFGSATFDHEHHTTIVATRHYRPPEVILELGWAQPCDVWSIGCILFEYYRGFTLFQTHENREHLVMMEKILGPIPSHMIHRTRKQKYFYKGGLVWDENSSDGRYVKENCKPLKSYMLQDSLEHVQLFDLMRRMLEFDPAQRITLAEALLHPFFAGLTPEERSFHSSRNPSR", "assay": "Inhibition of mouse recombinant GST-tagged CLK3 expressed in Escherichia coli using GRSRSRSRSRSR as substrate and [gamma33P]ATP at 10 uM after 30 mins by scintillation counting", "in_short": "as §1"}, "[4]": {"target": "Dual specificity tyrosine-phosphorylation-regulated kinase 1A (Homo sapiens) (UniProt Q13627)", "assay": "Inhibition of human recombinant GST-tagged DYRK1A expressed in Escherichia coli using GRSRSRSRSRSR as substrate and [gamma33P]ATP at 15 uM after 30 mins by scintillation counting"}, "HT-22 [5]": {"test_system": "HT-22", "assay": "Neuroprotective activity against glutamate-induced toxicity in mouse HT22 cells after 24 hrs by MTS assay", "assay_type": "functional, cell-based"}, "[6]": {"assay": "Inhibition of starfish CDK1/cyclin B using histone H1 as substrate and [gamma33P]ATP after 30 mins by scintillation counting", "design": "species or system Asteroidea", "in_short": "(§2)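 Panel of purified kinases (recombinant from several species plus native enzymes), each assayed radiometrically over a range of inhibitor concentrations; IC50 in μM calculated from the dose-response curves.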"}, "[7]": {"assay": "Binding affinity to casein kinase 1"}, "[8]": {"target": "Dual specificity protein kinase CLK3 (Mus musculus, UniProt O35492)", "sequence (O35492 whole entry)": "as above", "assay": "Inhibition of mouse recombinant GST-tagged CLK3 expressed in Escherichia coli using GRSRSRSRSRSR as substrate and [gamma33P]ATP after 30 mins by scintillation counting", "in_short": "as §2"}, "[9]": {"target": "Glycogen synthase kinase-3 (Sus scrofa, UniProt B2LUN4+I6LNT8)", "assay": "Inhibition of pig GSK3alpha/beta isolated from brain using YRRAAVPPSPSLSRHSSPHQ-phosphoS-EDEEE as substrate and [gamma33P]ATP after 30 mins by scintillation counting", "in_short": "as §2"}, "[10]": {"target": "T1, Dual specificity tyrosine-phosphorylation-regulated kinase 2 (Homo sapiens)", "assay": "Binding affinity to DYRK2"}, "[11]": {"assay": "Inhibition of Leishmania major recombinant CK1 expressed in Escherichia coli using RRKHAAIGpSAYSITA as substrate and [gamma33P]ATP after 30 mins by scintillation counting", "in_short": "as §2"}, "[12]": {"target": "Dual specificity protein kinase CLK4 (Mus musculus, UniProt O35493)", "sequence (O35493 whole entry)": "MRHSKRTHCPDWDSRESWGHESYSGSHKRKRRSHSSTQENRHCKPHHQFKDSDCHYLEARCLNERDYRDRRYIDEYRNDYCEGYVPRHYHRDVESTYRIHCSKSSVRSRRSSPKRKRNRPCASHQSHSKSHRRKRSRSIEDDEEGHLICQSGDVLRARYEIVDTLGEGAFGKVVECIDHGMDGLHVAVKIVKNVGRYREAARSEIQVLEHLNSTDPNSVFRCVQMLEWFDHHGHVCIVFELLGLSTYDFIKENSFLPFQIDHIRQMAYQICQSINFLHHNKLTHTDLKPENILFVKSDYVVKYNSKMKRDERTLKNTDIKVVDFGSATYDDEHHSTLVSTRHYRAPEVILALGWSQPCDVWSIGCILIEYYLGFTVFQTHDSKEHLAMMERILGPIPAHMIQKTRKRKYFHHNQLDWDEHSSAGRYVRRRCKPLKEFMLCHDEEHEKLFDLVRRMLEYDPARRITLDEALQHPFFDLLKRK", "assay": "Inhibition of mouse recombinant GST-tagged CLK4 expressed in Escherichia coli using GRSRSRSRSRSR as substrate and [gamma33P]ATP after 30 mins by scintillation counting"}, "[13]": {"target": "Serine/threonine-protein kinase pim-1 (Homo sapiens, UniProt P11309)", "sequence (P11309 whole entry)": "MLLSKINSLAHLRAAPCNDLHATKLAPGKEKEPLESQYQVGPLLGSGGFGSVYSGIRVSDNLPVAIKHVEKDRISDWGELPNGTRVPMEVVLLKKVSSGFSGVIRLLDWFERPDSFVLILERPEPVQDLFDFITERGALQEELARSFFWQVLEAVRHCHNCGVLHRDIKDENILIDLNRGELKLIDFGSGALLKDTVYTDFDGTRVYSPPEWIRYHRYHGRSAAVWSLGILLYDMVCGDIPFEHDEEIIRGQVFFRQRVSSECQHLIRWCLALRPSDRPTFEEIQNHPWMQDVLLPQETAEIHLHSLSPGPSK", "assay": "Inhibition of human recombinant PIM1 expressed in Escherichia coli using histone H1 as substrate and [gamma33P]ATP after 30 mins by scintillation counting"}, "CDK9/cyclin T1": {"target": "CDK9/cyclin T1 (Homo sapiens, UniProt P50750)", "sequence (O60563 whole entry)": "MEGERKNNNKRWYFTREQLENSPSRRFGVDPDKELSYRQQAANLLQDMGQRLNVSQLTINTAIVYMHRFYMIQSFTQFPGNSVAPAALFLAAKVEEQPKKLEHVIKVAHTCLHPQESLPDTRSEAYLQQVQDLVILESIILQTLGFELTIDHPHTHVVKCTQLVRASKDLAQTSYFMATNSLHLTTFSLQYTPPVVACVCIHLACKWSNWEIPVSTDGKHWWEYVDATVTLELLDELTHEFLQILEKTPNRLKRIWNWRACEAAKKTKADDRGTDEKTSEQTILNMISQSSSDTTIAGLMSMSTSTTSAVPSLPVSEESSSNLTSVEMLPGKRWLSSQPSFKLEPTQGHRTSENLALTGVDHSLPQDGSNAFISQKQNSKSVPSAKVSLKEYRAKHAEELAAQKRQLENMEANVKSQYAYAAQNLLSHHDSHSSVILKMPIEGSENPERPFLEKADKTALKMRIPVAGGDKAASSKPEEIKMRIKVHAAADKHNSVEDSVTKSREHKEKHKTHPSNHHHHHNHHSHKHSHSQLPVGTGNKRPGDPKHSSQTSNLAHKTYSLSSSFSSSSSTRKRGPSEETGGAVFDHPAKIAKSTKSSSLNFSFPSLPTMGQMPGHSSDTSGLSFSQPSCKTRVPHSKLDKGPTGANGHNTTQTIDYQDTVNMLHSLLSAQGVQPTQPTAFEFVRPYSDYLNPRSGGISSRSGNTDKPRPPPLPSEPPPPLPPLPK", "sequence (P50750 whole entry)": "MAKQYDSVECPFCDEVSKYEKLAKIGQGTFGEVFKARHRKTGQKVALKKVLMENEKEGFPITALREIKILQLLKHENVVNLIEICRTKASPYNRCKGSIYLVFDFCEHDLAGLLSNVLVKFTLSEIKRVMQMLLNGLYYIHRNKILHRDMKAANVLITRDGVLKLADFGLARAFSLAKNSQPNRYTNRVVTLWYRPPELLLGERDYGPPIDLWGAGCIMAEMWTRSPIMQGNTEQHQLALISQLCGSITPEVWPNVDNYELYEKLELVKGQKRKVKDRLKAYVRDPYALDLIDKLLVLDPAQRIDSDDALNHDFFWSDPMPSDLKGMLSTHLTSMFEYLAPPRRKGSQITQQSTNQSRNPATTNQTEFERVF", "assay": "Inhibition of human recombinant CDK9/cyclin T expressed in insect cell using YSPTSPSYSPTSPSYSPTSPSKKKK as substrate and [gamma33P]ATP after 30 mins by scintillation counting", "in_short": "as §2"}, "[14]": {"target": "Dual specificity tyrosine-phosphorylation-regulated kinase 2 (Homo sapiens, UniProt Q92630)", "assay": "Inhibition of human recombinant GST-tagged DYRK2 expressed in Escherichia coli using GRSRSRSRSRSR as substrate and [gamma33P]ATP after 30 mins by scintillation counting"}, "[15]": {"target": "Dual specificity protein kinase CLK1 (Homo sapiens) (UniProt P49759)", "sequence (P49759 whole entry, looked up)": "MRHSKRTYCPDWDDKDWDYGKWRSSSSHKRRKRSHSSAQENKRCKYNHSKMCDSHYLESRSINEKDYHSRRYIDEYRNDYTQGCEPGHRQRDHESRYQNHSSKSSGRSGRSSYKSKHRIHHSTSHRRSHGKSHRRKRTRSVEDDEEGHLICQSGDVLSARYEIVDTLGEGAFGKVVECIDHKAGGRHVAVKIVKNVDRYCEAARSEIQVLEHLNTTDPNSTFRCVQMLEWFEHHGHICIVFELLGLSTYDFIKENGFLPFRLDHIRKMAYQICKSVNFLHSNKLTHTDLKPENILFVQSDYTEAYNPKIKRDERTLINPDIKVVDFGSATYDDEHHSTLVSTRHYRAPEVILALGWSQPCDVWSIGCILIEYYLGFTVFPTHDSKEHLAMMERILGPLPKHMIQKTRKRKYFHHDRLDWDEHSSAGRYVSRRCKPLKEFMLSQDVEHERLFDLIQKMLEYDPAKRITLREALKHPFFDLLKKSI", "assay": "Binding affinity to CLK1"}, "[16]": {"target": "T2, Dual specificity tyrosine-phosphorylation-regulated kinase 4 (Homo sapiens, UniProt Q9NR20)", "T2 sequence (Q9NR20 whole entry)": "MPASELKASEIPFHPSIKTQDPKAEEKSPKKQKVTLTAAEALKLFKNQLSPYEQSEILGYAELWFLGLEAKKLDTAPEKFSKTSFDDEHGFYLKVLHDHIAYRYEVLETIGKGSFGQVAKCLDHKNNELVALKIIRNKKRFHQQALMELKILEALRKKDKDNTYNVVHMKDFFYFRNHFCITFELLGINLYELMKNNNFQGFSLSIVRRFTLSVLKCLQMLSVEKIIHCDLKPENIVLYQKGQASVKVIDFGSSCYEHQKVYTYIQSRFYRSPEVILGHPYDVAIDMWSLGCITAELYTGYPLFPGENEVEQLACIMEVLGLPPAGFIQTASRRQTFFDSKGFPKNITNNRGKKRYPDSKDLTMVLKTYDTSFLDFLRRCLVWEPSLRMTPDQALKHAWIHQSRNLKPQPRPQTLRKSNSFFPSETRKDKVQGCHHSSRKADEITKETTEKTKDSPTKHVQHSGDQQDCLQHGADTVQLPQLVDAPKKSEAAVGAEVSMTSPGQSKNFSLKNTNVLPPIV", "assay": "Inhibition of human recombinant GST-tagged DYRK4 expressed in Escherichia coli using GRSRSRSRSRSR as substrate and [gamma33P]ATP after 30 mins by scintillation counting"}, "[17]": {"target": "Mitogen-activated protein kinase 1 (Rattus norvegicus, UniProt P63086)", "sequence (P63086 whole entry)": "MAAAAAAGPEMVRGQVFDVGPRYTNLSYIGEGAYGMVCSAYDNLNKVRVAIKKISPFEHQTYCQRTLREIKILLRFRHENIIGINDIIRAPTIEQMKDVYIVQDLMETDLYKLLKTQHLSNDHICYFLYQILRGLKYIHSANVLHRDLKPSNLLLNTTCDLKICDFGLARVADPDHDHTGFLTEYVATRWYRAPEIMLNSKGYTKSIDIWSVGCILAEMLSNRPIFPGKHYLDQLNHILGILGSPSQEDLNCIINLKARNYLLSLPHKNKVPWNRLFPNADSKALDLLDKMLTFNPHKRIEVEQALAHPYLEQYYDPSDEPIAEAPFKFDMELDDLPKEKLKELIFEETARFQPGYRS", "assay": "Inhibition of rat recombinant ERK2 using Ets1 as substrate and [gamma33P]ATP as substrate after 30 mins by scintillation counting", "in_short": "as §2"}, "[18]": {"target": "Dual specificity tyrosine-phosphorylation-regulated kinase 3 (Homo sapiens, UniProt O43781)", "sequence (O43781 whole entry)": "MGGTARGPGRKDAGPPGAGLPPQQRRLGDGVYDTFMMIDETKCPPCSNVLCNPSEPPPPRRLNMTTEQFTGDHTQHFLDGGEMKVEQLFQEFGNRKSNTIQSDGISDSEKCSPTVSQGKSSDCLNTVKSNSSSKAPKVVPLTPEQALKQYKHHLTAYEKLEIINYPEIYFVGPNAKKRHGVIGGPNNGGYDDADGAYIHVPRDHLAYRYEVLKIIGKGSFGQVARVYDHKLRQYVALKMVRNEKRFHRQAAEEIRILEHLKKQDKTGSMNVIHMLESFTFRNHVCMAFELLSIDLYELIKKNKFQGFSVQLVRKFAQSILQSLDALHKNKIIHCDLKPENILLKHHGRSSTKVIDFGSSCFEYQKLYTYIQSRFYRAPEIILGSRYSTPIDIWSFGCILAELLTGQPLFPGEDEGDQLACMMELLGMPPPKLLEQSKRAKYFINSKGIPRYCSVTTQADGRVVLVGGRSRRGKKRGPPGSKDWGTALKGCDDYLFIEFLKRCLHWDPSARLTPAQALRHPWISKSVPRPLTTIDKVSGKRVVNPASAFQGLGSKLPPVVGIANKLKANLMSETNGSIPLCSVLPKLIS", "assay": "Inhibition of human recombinant GST-tagged DYRK3 expressed in Escherichia coli using GRSRSRSRSRSR as substrate and [gamma33P]ATP after 30 mins by scintillation counting"}, "[19]": {"target": "Casein kinase II (Homo sapiens) (UniProt P67870+P68400+P19784)", "assay": "Inhibition of human recombinant CK2 using RRREDEESDDEE as substrate and [gamma33P]ATP at 10 uM after 30 mins by scintillation counting", "assay_type": "protein-complex assay"}, "[20]": {"target": "Dual specificity protein kinase CLK2 (Mus musculus, UniProt O35491)", "sequence (O35491 whole entry)": "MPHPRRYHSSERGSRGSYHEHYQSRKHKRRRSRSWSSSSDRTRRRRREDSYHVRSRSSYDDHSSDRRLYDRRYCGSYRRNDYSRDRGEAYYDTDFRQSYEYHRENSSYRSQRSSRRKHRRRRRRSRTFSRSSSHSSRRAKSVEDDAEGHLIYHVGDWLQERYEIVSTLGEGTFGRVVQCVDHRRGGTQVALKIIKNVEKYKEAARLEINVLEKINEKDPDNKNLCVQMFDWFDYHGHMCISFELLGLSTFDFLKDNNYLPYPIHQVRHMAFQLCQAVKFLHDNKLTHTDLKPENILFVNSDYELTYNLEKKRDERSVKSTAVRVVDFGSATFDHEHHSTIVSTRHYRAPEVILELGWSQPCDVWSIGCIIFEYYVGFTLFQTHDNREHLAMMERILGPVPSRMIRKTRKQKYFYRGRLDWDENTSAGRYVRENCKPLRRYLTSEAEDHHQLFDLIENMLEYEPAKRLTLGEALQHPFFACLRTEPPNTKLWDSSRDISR", "assay": "Inhibition of mouse recombinant GST-tagged CLK2 expressed in Escherichia coli using GRSRSRSRSRSR as substrate and [gamma33P]ATP after 30 mins by scintillation counting", "in_short": "as §2"}, "[21]": {"assay": "Inhibition of Plasmodium falciparum recombinant GSK3 expressed in Escherichia coli using YRRAAVPPSPSLSRHSSPHQ-phosphoS-EDEEE as substrate and [gamma33P]ATP after 30 mins by scintillation counting", "in_short": "as §2"}, "[22]": {"target": "Dual specificity tyrosine-phosphorylation-regulated kinase 1A (Rattus norvegicus) (UniProt Q63470)", "conditions": "CD Sprague-Dawley, 4.5 to 45 uM"}, "[23]": {"target": "Cyclin-dependent kinase 7/ cyclin H (Homo sapiens, UniProt P50613)", "assay": "Inhibition of human recombinant CDK7/cyclin H expressed in insect cell using YSPTSPSYSPTSPSYSPTSPSKKKK as substrate and [gamma33P]ATP after 30 mins by scintillation counting", "in_short": "as §2"}, "[24]": {"assay": "Inhibition of pig […] isolated from brain using RRKHAAIGpSAYSITA as substrate and [gamma33P]ATP after 30 mins by scintillation couting", "design": "species or system Sus scrofa", "in_short": "as §2"}, "[25]": {"target": "Dual specificity protein kinase CLK4 (Homo sapiens, UniProt Q9HAZ1)", "assay": "Binding affinity to CLK4"}, "[26]": {"target": "Dual specificity protein kinase CLK1 (Mus musculus, UniProt P22518)", "sequence (P22518 whole entry)": "as the sequence (P22518 whole entry, looked up) above", "assay": "Inhibition of mouse recombinant GST-tagged CLK1 expressed in Escherichia coli using GRSRSRSRSRSR as substrate and [gamma33P]ATP after 30 mins by scintillation counting", "in_short": "as §2"}, "[27]": {"target": "Cyclin-dependent kinase 2/cyclin A (Homo sapiens, UniProt P24941)", "assay": "Inhibition of CDK2/cyclin A using [gamma33P]ATP after 30 mins by scintillation counting", "assay_type": "protein-complex assay", "in_short": "as §2"}, "[28]": {"target": "Dual specificity protein kinase CLK3 (Homo sapiens, UniProt P49761)", "sequence (P49761 whole entry, looked up)": "as the sequence (O35492 whole entry) above, with I55L, H64R, C83Y, S86P, A99G, S484T counted along it", "assay": "Binding affinity to CLK3"}, "HT-22 [29]": {"test_system": "HT-22", "assay": "Inhibition of GSK3-mediated […] phosphorylation in mouse HT22 cells at 10 uM after 24 hrs by Western blot analysis in presence of MG132", "assay_type": "cell-based"}}, "note": "Activity calls are given as the source filed them. The rule behind the calls is not given here.", "data": [{"smiles": "CCN(C)C(=O)Oc1cccc([C@H](C)N(C)C)c1", "values": [{"measurement": "inhibition", "setting": "[1]", "result": "inactive"}, {"measurement": "inhibition", "setting": "[2]", "result": "inactive"}, {"measurement": "inhibition", "setting": "[3]", "result": "inactive"}, {"measurement": "inhibition", "setting": "[4]", "result": "inactive"}]}, {"smiles": "Nc1c2c(nc3ccccc13)CCCC2", "values": [{"measurement": "inhibition", "setting": "[1]", "result": "inactive"}, {"measurement": "inhibition", "setting": "[2]", "result": "inactive"}, {"measurement": "inhibition", "setting": "[3]", "result": "inactive"}, {"measurement": "inhibition", "setting": "[4]", "result": "inactive"}]}, {"smiles": "O=C(O)c1ccc2c(c1)nc(Nc1cccc(Cl)c1)c1ccncc12", "values": [{"measurement": "Activity", "setting": "HT-22 [5]", "result": "inactive"}]}, {"smiles": "COc1ccc2c(c1)[nH]c1c(C)nccc12", "note": "[HARMINE]", "values": [{"measurement": "IC50", "setting": "[6]", "result": 18, "unit": "µM"}, {"measurement": "Activity", "setting": "[7]", "result": "Active"}, {"measurement": "IC50", "setting": "[8]", "result": "> 10", "unit": "µM"}, {"measurement": "IC50", "setting": "[9]", "result": 19, "unit": "µM"}, {"measurement": "Activity", "setting": "[10]", "result": "Active"}, {"measurement": "IC50", "setting": "[11]", "result": "≥ 10", "unit": "µM"}, {"measurement": "IC50", "setting": "[12]", "result": 0.05, "unit": "µM"}, {"measurement": "IC50", "setting": "[13]", "result": "> 10", "unit": "µM"}, {"measurement": "IC50", "setting": "CDK9/cyclin T1", "result": 0.72, "unit": "µM"}, {"measurement": "IC50", "setting": "[14]", "result": 0.12, "unit": "µM"}, {"measurement": "Activity", "setting": "[15]", "result": "Active"}, {"measurement": "IC50", "setting": "[16]", "result": 9.5, "unit": "µM"}, {"measurement": "IC50", "setting": "[17]", "result": "> 30", "unit": "µM"}, {"measurement": "IC50", "setting": "[18]", "result": 0.21, "unit": "µM"}, {"measurement": "inhibition", "setting": "[19]", "result": "inactive"}, {"measurement": "IC50", "setting": "[20]", "result": 0.28, "unit": "µM"}, {"measurement": "IC50", "setting": "[21]", "result": "> 10", "unit": "µM"}, {"measurement": "inhibition", "setting": "[22]", "result": "Active"}, {"measurement": "IC50", "setting": "[23]", "result": "> 10", "unit": "µM"}, {"measurement": "IC50", "setting": "[24]", "result": 1.8, "unit": "µM"}, {"measurement": "Activity", "setting": "[25]", "result": "Active"}, {"measurement": "IC50", "setting": "[26]", "result": 0.072, "unit": "µM"}, {"measurement": "IC50", "setting": "[27]", "result": "> 30", "unit": "µM"}, {"measurement": "Activity", "setting": "[28]", "result": "Active"}]}, {"smiles": "O=C1Nc2cc(Br)ccc2/C1=C1/N=c2ccccc2=C1NO", "values": [{"measurement": "inhibition", "setting": "HT-22 [29]", "result": "Active"}]}]}
